The source made the active and inactive calls. No cut-off for these calls is given here.
What was measured:
U-937 = assay: Cytotoxicity against human U937 cells after 72 hrs by MTT assay; assay type: functional, cell-based; conditions: U-937, 72 h
In short: (§1)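 MTT assay in HeLa, HL60 and U937 cancer lines. IC50 in µM is the mean ± SD of three independent experiments. 5-Fluorouracil and paclitaxel served as positive controls.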

HL-60 [1] = assay: Cytotoxicity against human HL60 cells after 72 hrs by MTT assay; assay type: functional, cell-based; conditions: HL-60, 72 h; in short: as §1
HeLa = assay: Cytotoxicity against human HeLa cells after 72 hrs by MTT assay; assay type: functional, cell-based; in short: as §1
[2] = Cytotoxicity against human PBMC cells assessed as cell viability at 5 uM after 24 hrs by MTT assay; assay type: cell-based; conditions: read-out: Activity
In short: (§2)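 PBMC from three healthy adult volunteers, seeded at 5 × 10^5 cells/well in 96-well plates; cultured with various doses of test agent for 12, 24, 48 and 72 h; viability read out; n=3, mean ± SD; significance p < 0.05.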

[3] = Cytotoxicity against human PBMC cells assessed as cell viability at 5 uM after 48 hrs by MTT assay; assay type: cell-based; conditions: read-out: Activity; in short: as §2
[4] = Cytotoxicity against human PBMC cells assessed as cell viability at 5 uM after 12 hrs by MTT assay; assay type: cell-based; conditions: read-out: Activity; in short: as §2
[5] = Cytotoxicity against human PBMC cells assessed as cell viability at 5 uM after 72 hrs by MTT assay; assay type: cell-based; conditions: read-out: Activity; in short: as §2
HL-60 [6] = assay: Induction of apoptosis in human HL60 cells assessed as nuclear fragmentation by acridine orange staining-based fluorescence microscopy; assay type: functional, cell-based
In short: (§3)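 HL60 cells were stained with acridine orange and examined under a fluorescence microscope for chromatin condensation and nuclear fragmentation, with control-medium cells as reference.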

HL-60 [7] = assay: Cell cycle arrest in human HL60 cells assessed as accumulation at sub-G1 phase by PI-based flow cytometry analysis; assay type: functional; conditions: TDE = time-dependent effect
In short: (§4)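 HL60 cells exposed to 0.5 µM for 24, 48 and 72 h alongside untreated controls. Apoptosis was quantified by flow cytometry as the subG1 fraction.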

HL-60 [8] = assay: Induction of autophagy in human HL60 cells at 0.5 umol/L after 24 hrs by MDC staining based flow cytometry (reference value: 2.27 +/- 0.43 %); assay type: functional
In short: (§5)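 HL60 cells were treated with 0.5 µmol L-1 for 0, 24, 48 or 72 h, stained with MDC, and fluorescence intensity was analysed by flow cytometry.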

PBMC = assay: Cytotoxicity against human PBMC cells assessed as cell viability at 160 uM after 24 to 72 hrs by MTT assay; assay type: cell-based
In short: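 PBMC were taken from three healthy adult volunteers and seeded at 5 × 10^5 cells/well. They were cultured 12, 24, 48 and 72 h across a range of concentrations up to 160 µM, with 5-FU for comparison. Viability is mean ± SD, n=3, compared by p < 0.05.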

HL-60 [9] = assay: Cell cycle arrest in human HL60 cells assessed as accumulation at sub-G1 phase after 72 hrs by PI-based flow cytometry analysis ( Rvb = 1.73 +/-0.08 %); assay type: functional; in short: as §4
HL-60 [10] = assay: Induction of autophagy in human HL60 cells assessed as increase in beclin 1 level at 0.5 umol/L by Western blot analysis; assay type: functional, cell-based; conditions: TDE = time-dependent effect
In short: (§6)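 HL60 cells were treated with 0.5 µmol L-1 over a time course and analysed by Western blot for Beclin-1 and LC3-I to LC3-II conversion, with β-actin as loading control.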

HL-60 [11] = assay: Cell cycle arrest in human HL60 cells assessed as accumulation at sub-G1 phase after 48 hrs by PI-based flow cytometry analysis ( Rvb = 1.73 +/-0.08 %); assay type: functional; in short: as §4
HL-60 [12] = assay: Induction of apoptosis in human HL60 cells assessed as membrane blebbing at 0.5 uM after 48 hrs by phase contrast microscopy; assay type: functional, cell-based
In short: (§7)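 HL60 cells were cultured with 0.5 µM for 24, 48 and 72 h. Morphology was compared with untreated control cells by microscopy.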

HL-60 [13] = assay: Induction of autophagy in human HL60 cells at 0.5 umol/L after 72 hrs by MDC staining based flow cytometry (reference value: 2.27 +/- 0.43 %); assay type: functional; in short: as §5
HL-60 [14] = assay: Induction of autophagy in human HL60 cells assessed as increase in LC3-II level at 0.5 umol/L by Western blot analysis; assay type: functional, cell-based; conditions: TDE = time-dependent effect; in short: as §6
HL-60 [15] = assay: Induction of apoptosis in human HL60 cells assessed as fragmentation of nuclei into apoptotic bodies at 0.5 uM after 48 hrs by phase contrast microscopy; assay type: functional, cell-based; in short: as §7
HL-60 [16] = assay: Induction of autophagy in human HL60 cells at 0.5 umol/L after 48 hrs by MDC staining based flow cytometry (reference value: 2.27 +/- 0.43 %); assay type: functional; in short: as §5
HL-60 [17] = assay: Induction of apoptosis in human HL60 cells assessed as chromatin condensation by acridine orange staining-based fluorescence microscopy; assay type: functional, cell-based; in short: as §3
HL-60 [18] = assay: Induction of apoptosis in human HL60 cells assessed as non-adherent dead cell at 0.5 uM after 48 hrs by phase contrast microscopy; assay type: functional, cell-based; in short: as §7
HL-60 [19] = assay: Induction of apoptosis in human HL60 cells assessed as round cell with shrunken nuclei at 0.5 uM after 48 hrs by phase contrast microscopy; assay type: functional, cell-based; in short: as §7
HL-60 [20] = assay: Induction of apoptosis in human HL60 cells assessed as retraction of cellular process at 0.5 uM after 24 hrs by phase contrast microscopy; assay type: functional, cell-based; in short: as §7
HL-60 [21] = assay: Induction of autophagy in human HL60 cells assessed as formation of autophagic vacuoles at 0.5 umol/L by MDC staining-based flow cytometry; assay type: functional, cell-based; conditions: TDE = time-dependent effect
In short: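 Autophagic vacuoles were labelled with monodansylcadaverine and viewed by fluorescence microscopy. MDC fluorescence intensity was quantified by flow cytometry after 0.5 µmol L-1 treatment.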

HL-60 [22] = assay: Induction of apoptosis in human HL60 cells assessed as decrease in apoptotic ratio at 0.5 uM after 24 hrs by MDC staining-based fluorescence analysis in presence of 3-MA; assay type: functional, cell-based
In short: (§8)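 HL60 cells were treated 24 h with 0.5 µM, with or without 1 mM 3-MA added beforehand. MDC-positive (autophagic) ratio and apoptotic ratio were measured by flow cytometry. Mean ± SD, n = 3.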

HL-60 [23] = assay: Induction of apoptosis in human HL60 cells assessed as decrease in number of MDC-positive cells at 0.5 uM after 24 hrs by MDC staining-based fluorescence analysis in presence of 3-MA; assay type: functional, cell-based; in short: as §8
HL-60 [24] = assay: Induction of apoptosis in human HL60 cells assessed as round in cell shape at 0.5 uM after 24 hrs by phase contrast microscopy; assay type: functional, cell-based; in short: as §7
HL-60 [25] = assay: Cell cycle arrest in human HL60 cells assessed as accumulation at sub-G1 phase after 24 hrs by PI-based flow cytometry analysis ( Rvb = 1.73 +/-0.08 %); assay type: functional; in short: as §4

## COc1cc(OC)cc(-c2nc3cc(Oc4ccc5[nH]c(-c6cc(OC)cc(OC)c6)nc5c4)ccc3[nH]2)c1
U-937
  IC50: 7.09 µM
HL-60 [1]
  IC50: 6.35 µM
HeLa
  IC50: 8.59 µM

## Brc1ccc(-c2nc3cc(Oc4ccc5[nH]c(-c6ccc(Br)cc6)nc5c4)ccc3[nH]2)cc1
U-937
  IC50: 21.7 µM
HL-60 [1]
  IC50: 17.2 µM
HeLa
  IC50: 20.4 µM

## Fc1ccc(-c2nc3cc(Oc4ccc5[nH]c(-c6ccc(F)cc6)nc5c4)ccc3[nH]2)cc1
U-937
  IC50: 22.6 µM
HL-60 [1]
  IC50: 23.2 µM
HeLa
  IC50: 22.8 µM

## CN1CCN(c2ccc3[nH]c(-c4ccc5[nH]c(-c6ccc(O)cc6)nc5c4)nc3c2)CC1 [HOECHST 33258]
U-937
  IC50: 15.4 µM
HL-60 [1]
  IC50: 32.4 µM
HeLa
  IC50: 51.3 µM

## Clc1ccc(-c2nc3cc(Oc4ccc5[nH]c(-c6ccc(Cl)cc6Cl)nc5c4)ccc3[nH]2)c(Cl)c1
U-937
  IC50: 20.5 µM
HL-60 [1]
  IC50: 15.8 µM
HeLa
  IC50: 17.2 µM

## O=c1[nH]cc(F)c(=O)[nH]1 [FLUOROURACIL]
[2]
  viability at 24 h, 5 µM: 94%
U-937
  IC50: 1.07 µM
[3]
  viability at 48 h, 5 µM: 87%
[4]
  viability at 12 h, 5 µM: 98%
HL-60 [1]
  IC50: 0.06 µM
[5]
  viability at 72 h, 5 µM: 76%
HeLa
  IC50: 0.28 µM

## COc1ccc(-c2nc3cc(Oc4ccc5[nH]c(-c6ccc(OC)cc6)nc5c4)ccc3[nH]2)cc1
HL-60 [6]
  Activity: Active
HL-60 [7]
  Activity: tde
HL-60 [8]
  Activity: 9.79%
PBMC
  Activity: Non-toxic
HL-60 [9]
  Activity: 89.61%
[2]
  viability at 24 h, 5 µM: 96%
HL-60 [10]
  Activity: tde
HL-60 [11]
  Activity: 63.02%
HL-60 [12]
  Activity: Active
U-937
  IC50: 0.58 µM
[3]
  viability at 48 h, 5 µM: 88%
HL-60 [13]
  Activity: 89.65%
HL-60 [14]
  Activity: tde
[4]
  viability at 12 h, 5 µM: 98%
HL-60 [1]
  IC50: 0.56 µM
HL-60 [15]
  Activity: Active
HL-60 [16]
  Activity: 47.27%
[5]
  viability at 72 h, 5 µM: 79%
HL-60 [17]
  Activity: Active
HL-60 [18]
  Activity: Active
HeLa
  IC50: 4.96 µM
HL-60 [19]
  Activity: Active
HL-60 [20]
  Activity: Active
HL-60 [21]
  Activity: tde
HL-60 [22]
  Activity: Active
HL-60 [23]
  Activity: Active
HL-60 [24]
  Activity: Active
HL-60 [25]
  Activity: 13.8%

## COc1cc(-c2nc3cc(Oc4ccc5[nH]c(-c6ccc(O)c(OC)c6)nc5c4)ccc3[nH]2)ccc1O
U-937
  IC50: 5.6 µM
HL-60 [1]
  IC50: 8.17 µM
HeLa
  IC50: 10.6 µM

## CC(=O)O[C@H]1C(=O)[C@@]2(C)[C@H]([C@H](OC(=O)c3ccccc3)[C@]3(O)C[C@H](OC(=O)[C@H](O)[C@@H](NC(=O)c4ccccc4)c4ccccc4)C(C)=C1C3(C)C)[C@]1(OC(C)=O)CO[C@@H]1C[C@@H]2O [PACLITAXEL]
U-937
  IC50: 0.00337 µM
HL-60 [1]
  IC50: 0.00282 µM

## COc1cc(-c2nc3cc(Oc4ccc5[nH]c(-c6cc(OC)c(OC)c(OC)c6)nc5c4)ccc3[nH]2)cc(OC)c1OC
U-937
  IC50: 6.92 µM
HL-60 [1]
  IC50: 7.56 µM
HeLa
  IC50: 9.37 µM

## c1ccc(-c2nc3cc(Oc4ccc5[nH]c(-c6ccccc6)nc5c4)ccc3[nH]2)cc1
U-937
  IC50: 17.1 µM
HL-60 [1]
  IC50: 16.5 µM
HeLa
  IC50: 18.4 µM

— ChEMBL document CHEMBL2146370, “Newly synthesized bis-benzimidazole derivatives exerting anti-tumor activity through induction of apoptosis and autophagy” (Bioorg Med Chem Lett, 2012)
